Experiment [1] has as its system Pseudomonas aeruginosa. In words: microbe, parasite or virus in culture. To be noted: K799, 24 h, read-out: DIZ.
For experiment [2], the system named is Mycolicibacterium vaccae. Nature of the experiment: Antibacterial activity against Mycobacterium vaccae IMET10670 at 5 ug/ml incubated for 44 hrs at 37 degC by agar diffusion assay. The class given is functional. To be noted: IMET10670, 44 h, read-out: DIZ. The essentials:
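Agar well diffusion with the sample in H2O at 5 μg/mL. 50 μL was added to 9 mm wells in nutrient or Mueller Hinton II agar. Plates were incubated at 37 °C for 24 h, or 44 h for M. vaccae, and inhibition zones were read.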
A general note: In agar diffusion tests the substance spreads into inoculated agar from a disc or well.

For experiment [3], the system named is Bacillus subtilis. In words: Antibacterial activity against Bacillus subtilis ATCC 6633 by broth microdilution method. It is filed as functional. The method in brief: (§1)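 Broth microdilution in Mueller-Hinton broth No.2 (MHII) following CLSI guidelines. The MIC (μM) was read by visual end point. Each compound was tested in triplicate.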
Background: In broth dilution the organism is exposed to a series of concentrations in liquid medium.

The subject of experiment [4] is Micrococcus luteus. In words: Antibacterial activity against Micrococcus luteus ATCC 10240 by broth microdilution method. The class given is functional. The method in brief:
as §1

Experiment [5] relates to Pseudomonas aeruginosa. In words: Antibacterial activity against wild type Pseudomonas aeruginosa K799 by broth microdilution method. The class given is functional. The essentials:
as §1

Experiment [6] concerns Mycolicibacterium vaccae. Nature of the experiment: Antibacterial activity against Mycobacterium vaccae IMET10670 by broth microdilution method. The class given is functional. The essentials: as §1
Experiment [7] relates to Micrococcus luteus. In words: Antibacterial activity against Micrococcus luteus ATCC 10240 at 5 ug/ml incubated for 24 hrs at 37 degC by agar diffusion assay. It is filed as functional. To be noted: ATCC 10240, 24 h, read-out: DIZ. The method in brief:
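Agar well diffusion: the drug was dissolved in water and added to 9 mm wells cut in Standard I Nutrient Agar or Mueller Hinton II agar seeded with the strain. Inhibition zone diameters were read after 24 h at 37 °C. Zones were scored as very unclear where the zone boundary was indistinct.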

Experiment [8] deals with Pseudomonas aeruginosa. Nature of the experiment: microbe, parasite or virus in culture. To be noted: K799/61, 24 h, read-out: DIZ.
The subject of experiment [9] is Escherichia coli. Nature of the experiment: Antibacterial activity against Escherichia coli DC2 by broth microdilution method. It is filed as functional. The essentials: as §1
The test system of experiment [10] is Pseudomonas aeruginosa. In words: microbe, parasite or virus in culture. The conditions noted are these: K799/61, 24 h, read-out: DIZ. This is another data set of the same source.
Experiment [11] deals with Pseudomonas aeruginosa. Nature of the experiment: Antibacterial activity against Pseudomonas aeruginosa K799/61 by broth microdilution method. It is filed as functional. The method in brief:
as §1

Experiment [12] deals with Acinetobacter baumannii. In words: Antibacterial activity against Acinetobacter baumannii ATCC 17961 by broth microdilution method. The class given is functional. The essentials: as §1
The subject of experiment [13] is Staphylococcus aureus. In words: Antibacterial activity against Staphylococcus aureus SG511 by broth microdilution method. It is filed as functional. The essentials: as §1
Experiment [14] concerns Escherichia coli. Nature of the experiment: Antibacterial activity against Escherichia coli DC0 by broth microdilution method. It is filed as functional. The essentials:
as §1

The test system of experiment [15] is Staphylococcus aureus. In words: Antibacterial activity against Staphylococcus aureus SG511 at 5 ug/ml incubated for 24 hrs at 37 degC by agar diffusion assay. The conditions noted are these: SG511, 24 h, read-out: DIZ.
For experiment [16], the system named is Acinetobacter baumannii. Nature of the experiment: microbe, parasite or virus in culture. The conditions noted are these: ATCC 17961, 24 h, read-out: DIZ.
In experiment [17] the test system is Bacillus subtilis. Nature of the experiment: microbe, parasite or virus in culture. To be noted: ATCC 6633, 24 h, read-out: DIZ.
The test system of experiment [18] is Escherichia coli. In words: Antibacterial activity against Escherichia coli DC0 at 5 ug/ml incubated for 24 hrs at 37 degC by agar diffusion assay. To be noted: DC0, 24 h, read-out: DIZ.
In experiment [19] the test system is Bacillus subtilis. In words: microbe, parasite or virus in culture. The conditions noted are these: ATCC 6633, 24 h, read-out: DIZ. The source holds these as a separate data set.
In experiment [20] the test system is Acinetobacter baumannii. Nature of the experiment: microbe, parasite or virus in culture. The conditions noted are these: ATCC 17961, 24 h, read-out: DIZ. This is another data set of the same source.

Structures are written as SMILES. Values after ≈ are worked out from the molar mass of the structure shown.

The MIC is the smallest concentration in the dilution series that meets the test's criterion for growth inhibition. Turning to `O=C(O)c1cn(C2CC2)c2cc(N3CCNCC3)c(F)cc2c1=O` [CIPROFLOXACIN], the zone of inhibition at 1.66 µg/mL in experiment [1] amounted to 15 mm; in experiment [8], 19 mm; in experiment [10], 24 mm; in experiment [17] it was 20 mm; in [19], 24 mm. In addition, the zone of inhibition at 5 µg/mL was 23 mm in experiment [2]; 0 mm in experiment [7]; 21 mm in experiment [15]; 18 mm in [16]; 18 mm in experiment [18]; 21 mm in [20]. The MIC in [3] was found to be 0.03 µM (≈ 0.00994 µg/mL); in experiment [4] it was 8 µM (≈ 2.65 µg/mL); in [5], 0.47 µM (≈ 0.156 µg/mL); in [6], 0.47 µM (≈ 0.156 µg/mL); in experiment [9], 0.24 µM (≈ 0.0795 µg/mL); in experiment [11], 0.24 µM (≈ 0.0795 µg/mL). Besides, the MIC was 0.24 µM (≈ 0.0795 µg/mL) in [12], 0.47 µM (≈ 0.156 µg/mL) in experiment [13] and 0.47 µM (≈ 0.156 µg/mL) in [14].

The values above are taken from ChEMBL document CHEMBL3585272, “Syntheses and Antibacterial Activity of N-Acylated Ciprofloxacin Derivatives Based on the Trimethyl Lock” (ACS Med Chem Lett, 2015).
